Data set [1] concerns Mycobacterium tuberculosis. The data set can be described thus: Antimicrobial activity against Mycobacterium tuberculosis H37Rv expressing GFP supplemented with casitone/glucose/tyloxapol assessed as reduction in bacterial growth measured on day 14. Type of data set: functional. Particulars: 336 h, time 14 day. Summed up: (§1)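 Line 1 medium is 7H9 with ADC and 0.05% Tween80. Line 2 medium is 7H9 with 0.03% casitone, 0.4% glucose and 0.05% tyloxapol. Incubated at 37 °C, 5% CO2, humidified. Fluorescence (ex 485/em 520) read at day 14 and normalised to rifampicin (2× MIC) and 5% DMSO controls. MIC90 is the lowest concentration giving >90% inhibition.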

The subject of data set [2] is Mycobacterium tuberculosis. The data set can be described thus: Antimicrobial activity against Mycobacterium tuberculosis H37Rv expressing GFP supplemented with albumin/dextrose/catalase/glucose/tween80 assessed as reduction in bacterial growth measured on day 14. Type of data set: functional. Particulars: 336 h, time 14 day. Summed up: as §1
Data set [3] can be described thus: Aqueous solubility of compound in PBS at pH6.5 incubated for 24 hrs by shake-flask method. Type of data set: physicochemical. The note with it: pH 6.5. Summed up:
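Miniaturised shake-flask, 96-well: 4 µL of 10 mM DMSO stock dried down, then phosphate-buffered saline pH 6.5 added; shaken 24 h at 25 °C, centrifuged 3500 g for 15 min. Supernatant quantified by HPLC-DAD against a 10–220 µM calibration curve prepared in DMSO.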

The nature of data set [4]: Metabolic stability in human liver microsome assessed as intrinsic clearance measured for 30 mins by LC-MS/MS analysis. Type of data set: ADME. The note with it: liver microsomes, read-out: CLH. Summed up: (§2)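 Compound at 1 µM incubated with liver microsomes at 0.4 mg/mL, 37 °C for 30 min. Human microsomes were mixed gender, rat were male IGS, mouse were male CD1. Quenched with ice-cold acetonitrile containing internal standard and centrifuged. Parent disappearance measured by LC-MS/MS, with half-life and clearance from standard equations.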
(Microsomes from liver hold many membrane-bound enzymes, among them those of drug oxidation.)

A short description of data set [5]: Metabolic stability in CD-1 mouse liver microsome assessed as parent compound remaining after 30 mins by LC-MS/MS analysis. Type of data set: ADME. The note with it: liver microsomes, read-out: Stability. Summed up: as §2
A short description of data set [6]: Metabolic stability in CD-1 mouse liver microsome assessed as intrinsic clearance measured for 30 mins by LC-MS/MS analysis. Type of data set: ADME. The note with it: liver microsomes, read-out: CLH. Summed up:
as §2

Data set [7] relates to Mycobacterium tuberculosis. The data set is described as follows: Antitubercular activity against Mycobacterium tuberculosis H37Rv assessed as reduction in microbial growth measured for 14 days. Type of data set: functional. Particulars: 336 h, time 14 day. Summed up: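 Strains were H37Rv, the fluoroquinolone-resistant GyrA G88C mutant, and the dprE1 P116S and C387S mutants. All were cultured in standard Middlebrook 7H9 with ADC supplement.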

Data set [8] is described as follows: Lipophilicity, log P of the compound in octanol/buffer incubated for 2 hrs under shaking condition by shake flask based HPLC-UV method. Type of data set: physicochemical. Summed up:
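LogD at pH 7.4 by miniaturised shake-flask in deep-well plates. Compound partitioned between equal volumes of 1-octanol and PBS pH 7.4, shaken vigorously 2 h at 25 °C. Phases separated, each analysed by HPLC-UV with diode array detection. LogD calculated from peak areas in octanol and buffer.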

A short description of data set [9]: Metabolic stability in human liver microsome assessed as parent compound remaining after 30 mins by LC-MS/MS analysis. Particulars: liver microsomes, read-out: Stability. Type of data set: ADME. Summed up: as §2
Data set [10] can be described thus: Cytotoxicity against HEK293 cells assessed as reduction in cell viability incubated for 20 hrs by resazurin staining based assay. Type of data set: toxicity. The note with it: human. Summed up:
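HEK-293 cells grown in DMEM with 10% FBS, seeded at 5×10^3 cells/well into compound-containing plates, 20 h at 37 °C, 5% CO₂. Resazurin added for a further 3 h, fluorescence read at ex 560/em 590 nm. CC₅₀ from sigmoidal dose-response fit (variable top, bottom, slope) of inhibition vs log concentration. Highest concentration tested 32 µg/mL.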

Data set [11] can be described thus: Metabolic stability in rat liver microsome assessed as parent compound remaining after 30 mins by LC-MS/MS analysis. Type of data set: ADME. The note with it: liver microsomes, read-out: Stability. Summed up: as §2
A short description of data set [12]: Metabolic stability in rat liver microsome assessed as intrinsic clearance measured for 30 mins by LC-MS/MS analysis. Type of data set: ADME. Particulars: liver microsomes, read-out: CLH. Summed up:
as §2

As a reminder, the MIC90 is an inhibitory concentration at the 90% level, which refers to growth in some studies and to a panel of isolates in others. As a reminder, the thermodynamic solubility is the concentration in solution at equilibrium with solid. What is called logD is the decadic logarithm of the distribution of all forms, ionised or not, between an organic phase and buffer at a given pH. One may read the CC50 as the concentration giving 50% cytotoxicity. The logP is a log measure of how a compound divides between an organic and an aqueous phase.

In brackets after ≈: the same amount, converted by molar mass.

Consider `O=c1c(Br)c[nH]c2c([N+](=O)[O-])cc(C(F)(F)F)cc12`, for which the MIC90 in [1] worked out at 1.6 µM (≈ 0.539 µg/mL); in data set [2], 16 µM (≈ 5.39 µg/mL).

On to `O=C(NCc1ccc(F)c(F)c1)c1c[nH]c2c([N+](=O)[O-])cc(C(F)(F)F)cc2c1=O`, for which the MIC90 was 7 µM (≈ 2.99 µg/mL) in data set [1] and 31.3 µM (≈ 13.4 µg/mL) in data set [2].

On to `Cc1cccc(CNC(=O)c2c[nH]c3c([N+](=O)[O-])cc(C(F)(F)F)cc3c2=O)c1`, for which the MIC90 was less than 0.244 µM in data set [1] and 2.9 µM (≈ 1.18 µg/mL) in [2].

On to `O=C(NCCc1ccc(C(F)(F)F)cc1)c1c[nH]c2c([N+](=O)[O-])cc(C(F)(F)F)cc2c1=O`, for which the thermodynamic solubility at 24 h in [3] is less than 5 µM. For the same compound, the microsomal CLint in data set [4] turned out to be 31.7 µL/min/mg; in data set [6] it was 33.3 µL/min/mg; in data set [12], 33.2 µL/min/mg. Moreover, the remaining at 0.5 h in data set [5] was 67%; in data set [9], 68%; in data set [11], 68%. For the same compound, the MIC90 is 0.9 µM in data set [7], less than 0.244 µM in data set [1] and less than 0.244 µM in data set [2]. Further, in data set [8], the logD at 2 h is 4.4. For the same compound, in [10], the CC50 at 20 h is greater than 20 µM.

Regarding `O=c1cc[nH]c2c([N+](=O)[O-])cc(C(F)(F)F)cc12`, the MIC90 in [1] was 62.5 µM (≈ 16.1 µg/mL); in data set [2], 16 µM (≈ 4.13 µg/mL).

`O=C(NCCc1ccc(Cl)cc1)c1c[nH]c2c([N+](=O)[O-])cc(C(F)(F)F)cc2c1=O` yielded a solubility (thermodynamic) at 24 h in data set [3] of less than 5 µM. For the same compound, the microsomal CLint amounted to 24.3 µL/min/mg in [4], 23 µL/min/mg in data set [6] and 18.4 µL/min/mg in data set [12]. Also, the results for the remaining at 0.5 h in data set [5], in [9] and in data set [11] were 76%, 75% and 80%, respectively. For the same compound, the MIC90 was 1.9 µM in [7], less than 0.244 µM in [1] and less than 0.244 µM in [2]. The compound further had a logD at 2 h in data set [8] of 4.3. The CC50 at 20 h in data set [10] was greater than 20 µM.

With `NNC(=O)c1c[nH]c2c([N+](=O)[O-])cc(C(F)(F)F)cc2c1=O`, the MIC90 in [1] and in [2] was greater than 125 µM throughout.

Turning to `NNC(=O)c1ccncc1` [ISONIAZID], the MIC90 in data set [7] came to 3.5 µM.

For the compound `O=C(NCc1ccccc1Cl)c1c[nH]c2c([N+](=O)[O-])cc(C(F)(F)F)cc2c1=O`, the values for the MIC90 in [1] and in data set [2] were 0.5 µM (≈ 0.213 µg/mL) and 0.8 µM (≈ 0.341 µg/mL), respectively.

Consider `CCOC(=O)c1c[nH]c2c([N+](=O)[O-])cc(C(F)(F)F)cc2c1=O`, for which the MIC90 in [1] and in [2] was less than 0.244 µM in each case.

Compound `O=C(NCCc1ccc(F)cc1)c1c[nH]c2c([N+](=O)[O-])cc(C(F)(F)F)cc2c1=O` came in with a thermodynamic solubility at 24 h in [3] of less than 5 µM. The microsomal CLint in data set [4] was 25.9 µL/min/mg; in data set [6] it was 48.8 µL/min/mg; in [12], 23.4 µL/min/mg. Moreover, the remaining at 0.5 h in data set [5] amounted to 56%; in data set [9], 73%; in [11], 75%. Also, the MIC90 in [7] is 2 µM; in data set [1], less than 0.244 µM; in data set [2], 0.9 µM (≈ 0.381 µg/mL). The same compound gave a logP at 2 h in data set [8] of 4. The CC50 at 20 h in [10] was greater than 20 µM.

As for `O=C(O)c1c[nH]c2c([N+](=O)[O-])cc(C(F)(F)F)cc2c1=O`, the MIC90 in [1] is 62.5 µM (≈ 18.9 µg/mL); in [2] it was greater than 125 µM.

For the compound `O=C(NCc1ccc(F)cc1)c1c[nH]c2c([N+](=O)[O-])cc(C(F)(F)F)cc2c1=O`, the MIC90 in data set [1] was greater than 125 µM; in [2], 8.1 µM (≈ 3.32 µg/mL).

Take `O=C(Nc1cccc(C(F)(F)F)c1)c1cnc2c([N+](=O)[O-])cc(C(F)(F)F)cc2c1Cl`: the MIC90 in data set [1] was 0.7 µM (≈ 0.325 µg/mL); in data set [2], 31.2 µM (≈ 14.5 µg/mL).

As to `O=C(NCc1ccc(Cl)cc1)c1c[nH]c2c([N+](=O)[O-])cc(C(F)(F)F)cc2c1=O`, the figures for the MIC90 in data set [1] and in data set [2] were greater than 125 µM and 7.4 µM (≈ 3.15 µg/mL), respectively.

On to `O=C(NCc1cccc(F)c1)c1c[nH]c2c([N+](=O)[O-])cc(C(F)(F)F)cc2c1=O`, for which the MIC90 in data set [1] was 0.5 µM (≈ 0.205 µg/mL); in data set [2], 3 µM (≈ 1.23 µg/mL).

For `COc1c(N2C[C@@H]3CCCN[C@@H]3C2)c(F)cc2c(=O)c(C(=O)O)cn(C3CC3)c12` [MOXIFLOXACIN], the MIC90 in data set [7] was determined as 0.1 µM.

`O=C(NCc1cccc(Cl)c1)c1c[nH]c2c([N+](=O)[O-])cc(C(F)(F)F)cc2c1=O`: the MIC90 in data set [1] was greater than 125 µM; in data set [2], 2.99 µM (≈ 1.27 µg/mL).

On to `CO[C@H]1/C=C/O[C@@]2(C)Oc3c(C)c(O)c4c(O)c(c(/C=N/N5CCN(C)CC5)c(O)c4c3C2=O)NC(=O)/C(C)=C\C=C\[C@H](C)[C@H](O)[C@@H](C)[C@@H](O)[C@@H](C)[C@H](OC(C)=O)[C@@H]1C` [RIFAMPIN], for which the MIC90 in data set [1] and in data set [2] was 0.01 µM (≈ 0.00823 µg/mL) in each case.

As for `Cc1ccc(CCNC(=O)c2c[nH]c3c([N+](=O)[O-])cc(C(F)(F)F)cc3c2=O)cc1`, the MIC90 was greater than 125 µM in [1] and 0.244 µM (≈ 0.102 µg/mL) in data set [2].

For the origin of these results see ChEMBL document CHEMBL5620388, “Quinolone analogues of benzothiazinone: Synthesis, antitubercular structure-activity relationship and ADME profiling” (Eur J Med Chem, 2023).
